Test [1] has as its target T1, Poa1p (Saccharomyces cerevisiae, UniProt P38218).
T1 sequence (P38218 1-177): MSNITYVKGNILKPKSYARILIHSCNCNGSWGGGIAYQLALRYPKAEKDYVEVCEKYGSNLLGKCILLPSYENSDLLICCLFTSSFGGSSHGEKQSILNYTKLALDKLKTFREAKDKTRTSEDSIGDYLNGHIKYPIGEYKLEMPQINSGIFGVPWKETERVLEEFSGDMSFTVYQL
The test can be described thus: Inhibition of Appr1p phosphatase activity of Poa1p. It counts as biochemical. The gist of the method:
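Candidate inhibitors were first surveyed at 10 mM under two conditions: 8 nM Poa1p with 26 nM Appr1p for 1 h, and 35 nM Poa1p with 5 μM Appr1p for 2 h. IC50 was then obtained by titrating inhibitor concentration with 35 nM Poa1p and 5 μM Appr1p for 2 h. Readout was radiolabeled Appr1p conversion, separated by TLC.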

Test [2] has as its system Hal2p. Description: Inhibition of Appr1p phosphatase activity of Hal2p. The note with it: Appr1p well below KM; data not shown. It is filed as biochemical, Saccharomyces cerevisiae. The gist of the method: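 Purified His6-Hal2p at 104 nM was mixed with 5 nM Appr1p and each potential inhibitor at 10 mM. Incubation lasted long enough to convert ~50% of substrate without inhibitor. Labeled product was resolved by PEI-cellulose TLC and quantified by phosphorimaging.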

The subject of test [3] is yeast crude extracts. The test can be described thus: Appr1p processing activity of yeast crude extracts. It counts as biochemical, Saccharomyces cerevisiae. As to conditions: for extract amount by which Appr1p is 50% processed: 17 nM Ap*pr1p, 1 h, 30°C. The gist of the method:
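Yeast strains (BY4741 background: wild type, poa1, hal2, and the double deletion) were grown to A600 1.0, washed in cold water, stored at −70°C and lysed with glass beads. Extracts were assayed in 5-fold serial dilutions (starting 16, 29, 23 and 21 μg respectively) with 17 nM Ap*pr1p for 1 h at 30°C. Reactions were phenol:chloroform-treated and resolved on PEI-cellulose TLC.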

Test [4] concerns the target T1, Poa1p. Description: KI for ADP-ribose by the method of Dixon. It is filed as biochemical. The gist of the method:
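Ap*pr1p hydrolysis by 43 nM Poa1p at four fixed Appr1p concentrations (1–25 μM) with ADP-ribose 0–300 μM. Initial-rate inverses plotted against [ADP-ribose]; resulting slopes replotted against 1/[Appr1p]. KI derived from the secondary slope (KM/(Vmax·KI)) using known KM and Vmax for Appr1p. All fits by linear regression.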

For test [5], the system named is Hal2p. The test can be described thus: Appr1p phosphatase and pAp phosphatase assay, steady-state kinetics of Hal2p. It counts as biochemical, Saccharomyces cerevisiae. The note with it: for Km / kcat: substrate of Hal2p, 30°C, pH 7.5.
In test [6] the target is T1, Poa1p. Description: Appr1p phosphatase assay, steady-state kinetics of Poa1p. It counts as biochemical.
Where [7] appears, read: read-out: Inhibition in survey at 10 mM competitor (IC50), 10 mM competitor, 8 nM Poa1p, 26 nM Appr1p, 1 h, and 35 nM Poa1p, 5 μM Appr1p, 2 h.
[8] abbreviates: substrate of Poa1p, 30°C, pH 7.5, 21 nM Poa1p.

Where “and” joins values, the source holds several entries; their conditions need not be identical. Identical values can stand only once. Like-named read-outs stand apart in the source and are kept apart here.

The term IC50 denotes the concentration that gives 50% inhibition. As for `Nc1ncnc2c1ncn2[C@@H]1O[C@H](CO)[C@@H](O)[C@H]1OP(=O)(O)O` [2′pA], the IC50 in test [1] (setting [7]) is above 10 mM.

The compound `Nc1ccn([C@@H]2O[C@H](CO)[C@@H](O)[C@H]2OP(=O)(O)O)c(=O)n1` [2′pC] gave an IC50 in test [1] (35 nM Poa1p, 5 μM Appr1p, 2 h) above 10 mM.

In the case of `Nc1nc2c(ncn2[C@@H]2O[C@H](CO)[C@@H](O)[C@H]2OP(=O)(O)O)c(=O)[nH]1` [2′pG], the “Inhibition of Appr1p phosphatase activity of Hal2p (in words)” value (shortened to “Inhibition … of Hal2p (in words)”) in test [2] is listed as “inhibited”. Besides, in test [1] (setting [7]), the IC50 is above 10 mM.

Regarding `Nc1ncnc2c1ncn2[C@@H]1O[C@H](CO)[C@@H](OP(=O)(O)O)[C@H]1O` [3′pA], the “Inhibition … of Hal2p (in words)” value in test [2] is “inhibited”. In addition, in test [1] (35 nM Poa1p, 5 μM Appr1p, 2 h), the concentration for half-maximal inhibition (IC50) is above 10 mM.

In the case of `Nc1ccn([C@@H]2O[C@H](CO)[C@@H](OP(=O)(O)O)[C@H]2O)c(=O)n1` [3′pC], the IC50 in test [1] (setting [7]) is above 10 mM.

As for `Nc1nc2c(ncn2[C@@H]2O[C@H](CO)[C@@H](OP(=O)(O)O)[C@H]2O)c(=O)[nH]1` [3′pG], the “Inhibition of phosphatase activity remaining in poa1-Δ extract (in words)” value in test [3] (poa1-Δ extract, data not shown) is given as “inhibited”. Also, the IC50 in test [1] (setting [7]) is above 10 mM.

In the case of `Nc1ncnc2c1ncn2[C@@H]1O[C@H](COP(=O)(O)O)[C@@H](O)[C@H]1O` [5′pA, AMP], the IC50 in test [1] (setting [7]) is above 10 mM.

As usually defined, the Ki is a dissociation constant, usually derived from enzyme kinetics or from competition with a known ligand. A lower Ki goes with tighter binding. As for `Nc1ncnc2c1ncn2[C@@H]1O[C@H](COP(=O)(O)OP(=O)(O)OC[C@H]2OC(O)[C@H](O)[C@@H]2O)[C@@H](O)[C@H]1O` (stereo partly drawn) [ADPR, ADP-ribose], the “Inhibition … of Hal2p (in words)” value in test [2] is reported as “inhibited”. In addition, 0.03 mM corresponded to half-maximal inhibition in test [1] (35 nM Poa1p, 5 μM Appr1p, 2 h) (IC50). Moreover, in test [4] (43 nM Poa1p, varied Appr1p and ADP-ribose (0–300 μM), Dixon plot), the Ki amounted to 17 µM. Also, the mode of inhibition entry in test [4] (plots of inverse initial rates versus inhibitor concentration) was “classical competitive inhibition”.

Compound `Nc1ncnc2c1ncn2[C@@H]1O[C@H](COP(=O)(O)OP(=O)(O)O)[C@@H](O)[C@H]1O` [ADP] came in with a 50% inhibitory concentration (IC50) in test [1] (35 nM Poa1p, 5 μM Appr1p, 2 h) above 10 mM.

The compound `Nc1ncnc2c1ncn2[C@@H]1O[C@H](COP(=O)(O)OP(=O)(O)OC[C@H]2O[C@@H](n3cnc4c(N)ncnc43)[C@H](O)[C@@H]2O)[C@@H](O)[C@H]1O` [AppA] yielded an IC50 in test [1] (35 nM Poa1p, 5 μM Appr1p, 2 h) of 1 mM.

Usually Km stands for the substrate concentration at which the rate is half of its maximum. As usually defined, the kcat is the number of substrate molecules converted per active site and unit of time at saturation. Regarding `Nc1ncnc2c1ncn2[C@@H]1O[C@H](COP(=O)(O)OP(=O)(O)OC[C@H]2O[C@H](OP(=O)(O)O)[C@H](O)[C@@H]2O)[C@@H](O)[C@H]1O` [Appr1p, ADP-ribose-1″-phosphate], the “extract amount by which Appr1p is 50% processed” value in test [3] (hal2-Δ extract) came to 1.2 µg; in test [3] (poa1-Δ extract) it was 33 µg; in test [3] (poa1-Δ, hal2-Δ double mutant extract), 20 µg; in test [3] (wild-type extract), 1.8 µg. For the same compound, the results for the Michaelis-Menten constant (Km) in test [5] and in test [6] (setting [8]) were 74 µM and 2800 nM, respectively. Moreover, the results for the kcat in test [5] and in test [6] (setting [8]) were 3.2 min⁻¹ and 1.7 min⁻¹, respectively. Besides, the “preference of Poa1p for Appr1p relative to pAp” value in test [6] (as measured by observed rates) was “at least 340 fold”. In test [6] (substrate Appr1p), the “kcat/KM difference in favor of Poa1p over Hal2p” value came out at 14 fold. Also, in test [6] (substrate Appr1p), the “lower KM of Poa1p relative to Hal2p” value was around 25 fold.

Consider `NC(=O)c1ccc[n+]([C@H]2O[C@@H](COP(=O)([O-])OP(=O)(O)OC[C@H]3O[C@@H](n4cnc5c(N)ncnc54)[C@H](OP(=O)(O)O)[C@@H]3O)[C@H](O)[C@@H]2O)c1` [NADP], for which the “Inhibition … of Hal2p (in words)” value in test [2] was “inhibited”. Besides, in test [1] (35 nM Poa1p, 5 μM Appr1p, 2 h), half-maximal inhibition (IC50) required 2 mM.

`NC(=O)c1ccc[n+]([C@@H]2O[C@H](COP(=O)([O-])OP(=O)(O)OC[C@H]3O[C@@H](n4cnc5c(N)ncnc54)[C@H](O)[C@@H]3O)[C@@H](O)[C@H]2O)c1` [NAD] returned an IC50 in test [1] (35 nM Poa1p, 5 μM Appr1p, 2 h) of 1.5 mM.

For `O=P(O)(O)OC[C@H]1OC(O)(CO)[C@@H](O)[C@@H]1O` (stereo partly drawn) [fructose-6p], in test [1] (setting [7]), the concentration for half-maximal inhibition (IC50) is above 10 mM.

Consider `O=P(O)(O)O[C@H]1O[C@H](CO)[C@@H](O)[C@H](O)[C@H]1O` [glucose-1p], for which the IC50 in test [1] (setting [7]) is above 10 mM.

Consider `O=C[C@H](O)COP(=O)(O)O` [glyceraldehyde-3p], for which, in test [1] (setting [7]), the IC50 was above 10 mM.

On to `Nc1ncnc2c1ncn2[C@@H]1O[C@H](COP(=O)(O)O)[C@@H](OP(=O)(O)O)[C@H]1O` [pAp], for which, in test [2], the “Inhibition … of Hal2p (in words)” value is on record as “inhibited”. In addition, the IC50 in test [1] (setting [7]) is above 10 mM. In test [5] (as measured by kcat/KM values), the “preference of Hal2p for pAp relative to Appr1p” value is on record as 10^4 fold. Moreover, in test [5], the Km was found to be 0.1 µM; the kcat was 54 min⁻¹ and 54.0 min⁻¹. Further, the “Poa1p phosphatase activity on substrate (in words)” value in test [6] (conditions where a turnover of 0.005 min^−1 (0.3% of the activity with Appr1p) should be easily observed) is listed as “no detectable activity”.

Consider `O=P(O)(O)O[C@H]1O[C@H](CO)[C@@H](O)[C@H]1O` [ribose-1p], for which the IC50 in test [1] (setting [7]) is above 10 mM.

With `O=C[C@H](O)[C@H](O)[C@H](O)COP(=O)(O)O` [ribose-5p, ribose 5-phosphate], the “Inhibition … of Hal2p (in words)” value in test [2] is on record as “inhibited”. In addition, in test [1], the 50% inhibitory concentration (IC50) was above 10 mM.

The values are drawn from PMC548356 (Nucleic Acids Research, 2005).
